Assay results from ChEMBL document CHEMBL1127542, “Inhibitors of acyl-CoA:cholesterol O-acyl transferase (ACAT) as hypocholesterolemic agents. 8. Incorporation of amide or amine functionalities into a series of disubstituted ureas and carbamates. Effects on ACAT inhibition in vitro and efficacy in vivo” (J Med Chem, 1994).
Calls of active or inactive are those of the source. No cut-off for these calls is given here.

What was measured:
Rattus norvegicus [1] = test: Percent change in total cholesterol in cholic acid (0.5%)-cholesterol (1.5%)-peanut oil (5.5%)-fed rats (50 mg/kg was administered as the standard dose); No change; assay type: functional, organism-based
Outline: (§1)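 Acute screen: rats given a single gavage dose, 50 mg/kg standard unless noted, suspended in carboxymethylcellulose plus Tween-20 in water, then a single high-fat, high-cholesterol meal (0.5% cholic acid, 1.5% cholesterol, 5.5% peanut oil). Overnight rise in plasma total cholesterol measured as % change versus control. Stomachs checked for food. ANOVA with Fisher's multiple range test, p<0.05.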

[2] = biological target: Sterol O-acyltransferase 1 (Oryctolagus cuniculus); test: In vitro inhibition of rabbit intestinal acyl coenzyme A:cholesterol acyltransferase using [1-14C]oleolyl-CoA
Rattus norvegicus [3] = test: The compound at a dose of 50 mg/kg is evaluated for percent change in High Density Lipoprotein (HDl) level in chronic cholesterol fed rat screen; assay type: functional
Outline: (§2)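 Chronic model: rats fed the high-fat, high-cholesterol diet for 14 days. In the second week, 50 mg/kg given daily by gavage in carboxymethylcellulose/Tween-20 aqueous vehicle. Plasma HDL and non-HDL cholesterol expressed as % change versus control. Body-weight gain monitored. ANOVA with Fisher's multiple range test, p<0.05.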

Rattus norvegicus [4] = test: The compound at a dose of 50 mg/kg is evaluated for percent change in Non-High Density Lipoprotein level in chronic cholesterol fed rat screen; assay type: functional; outline: as §2
Rattus norvegicus [5] = species: Rattus norvegicus; test: Percent change in total cholesterol in cholic acid (0.5%)-cholesterol (1.5%)-peanut oil (5.5%)-fed rats; assay type: functional; outline: as §1
Rattus norvegicus [6] = test: The compound at a dose of 50 mg/kg is evaluated for percent change in High Density Lipoprotein (HDL) level in chronic cholesterol fed rat screen; assay type: functional; outline: as §2
[7] = biological target: T1, Sterol O-acyltransferase 1 (Rattus norvegicus, UniProt O70536); test: In vitro inhibition of rat intestinal acyl coenzyme A:cholesterol acyltransferase using [1-14C]oleolyl-CoA
T1 sequence (O70536 whole entry): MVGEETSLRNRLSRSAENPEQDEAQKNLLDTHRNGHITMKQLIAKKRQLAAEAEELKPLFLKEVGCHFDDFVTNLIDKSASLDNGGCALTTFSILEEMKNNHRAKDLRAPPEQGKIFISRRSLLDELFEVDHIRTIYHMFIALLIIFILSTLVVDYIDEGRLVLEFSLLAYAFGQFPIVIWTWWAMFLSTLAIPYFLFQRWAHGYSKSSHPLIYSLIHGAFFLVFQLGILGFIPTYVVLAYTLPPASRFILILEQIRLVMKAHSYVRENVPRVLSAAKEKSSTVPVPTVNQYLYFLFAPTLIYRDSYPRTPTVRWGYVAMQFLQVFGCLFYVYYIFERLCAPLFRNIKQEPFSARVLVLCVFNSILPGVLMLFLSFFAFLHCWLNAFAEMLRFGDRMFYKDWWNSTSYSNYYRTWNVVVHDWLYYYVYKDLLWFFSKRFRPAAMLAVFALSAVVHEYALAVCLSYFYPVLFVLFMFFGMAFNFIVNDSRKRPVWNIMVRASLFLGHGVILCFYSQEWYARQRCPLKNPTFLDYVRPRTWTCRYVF

Rattus norvegicus [8] = test: The compound at a dose of 50 mg/kg is evaluated for percent change in High Density Lipoprotein (HDl) level in chronic cholesterol fed rat screen; No change; assay type: functional, organism-based; design: dose 50 mg/kg; outline: as §2
Rattus norvegicus [9] = test: The compound at a dose of 50 mg/kg is evaluated for percent change in NON-High Density Lipoprotein level in chronic cholesterol fed rat screen; assay type: functional; outline: as §2

IC50 [2] | Structure (SMILES) | Change (Rattus norvegicus [1]) | Change (Rattus norvegicus [5]) | further results
4200 nM | CC(C)c1cccc(C(C)C)c1NC(=O)NCC(NC(=O)CCCCCN(C)C)c1ccccc1 (stereo not given) | inactive | – | –
45 nM | CCCCCCCCCCCCNC(CNC(=O)Nc1c(C(C)C)cccc1C(C)C)c1ccccc1 (racemic) | – | -45% | Change (Rattus norvegicus [3]): 29%; Change (Rattus norvegicus [4]): 27%
81 nM | CCCCCCCCCCCCCCCC(=O)NC(CNC(=O)Nc1c(C(C)C)cccc1C(C)C)c1ccccc1 (stereo not given) | inactive | – | –
2800 nM | CCOC(=O)N1CCN(CCCCCC(=O)NC(CNC(=O)Nc2c(C(C)C)cccc2C(C)C)c2ccccc2)CC1 (stereo not given) | inactive | – | –
400 nM | CC(C)=CCCC(C)CC(=O)NC(CNC(=O)Nc1c(C(C)C)cccc1C(C)C)c1ccccc1 (stereo not given) | inactive | – | –
650 nM | CCCCCCC(=O)NCC(CNC(=O)Nc1c(C(C)C)cccc1C(C)C)c1ccccc1 (stereo not given) | inactive | – | –
130 nM | CC(C)c1cccc(C(C)C)c1NC(=O)NCC(NC(=O)c1cccc[n+]1[O-])c1ccccc1 (stereo not given) | – | -44% | Change (Rattus norvegicus [3]): 70%; Change (Rattus norvegicus [4]): -31%
79 nM | CCCCCCCCCCCC(=O)NCC(CNC(=O)Nc1c(C(C)C)cccc1C(C)C)c1ccccc1 (stereo not given) | inactive | – | –
150 nM | CCCCCCC(=O)NC(CNC(=O)Nc1c(C(C)C)cccc1C(C)C)c1ccccc1 (stereo not given) | inactive | – | –
– | CC(C)c1cccc(C(C)C)c1NC(=O)NCC1(c2ccc(N(C)C)cc2)CCCC1 [NEVANIMIBE] | – | – | Change (Rattus norvegicus [6]): 200%; Change (Rattus norvegicus [4]): -62%
380 nM | COCCCCCC(=O)NC(CNC(=O)Nc1c(C(C)C)cccc1C(C)C)c1ccccc1 (stereo not given) | inactive | – | –
2500 nM | CC(=O)NC(CNC(=O)Nc1c(C(C)C)cccc1C(C)C)c1ccccc1 (stereo not given) | inactive | – | –
120 nM | CCCCCCCCCCCCCCCCNC(CNC(=O)Nc1c(C(C)C)cccc1C(C)C)c1ccccc1 (racemic) | inactive | – | –
1900 nM | CC(C)c1cccc(C(C)C)c1NC(=O)NCC(CNC(=O)c1ccccc1)c1ccccc1 (stereo not given) | inactive | – | –
– | CC(C)c1cccc(C(C)C)c1NC(=O)NCC(NCc1ccc(CN(C)C)cc1)c1ccccc1 (single isomer, unassigned; (-)) | – | -57% | IC50 [7]: 170 nM
110 nM | CCCCCCCCCCCCNCC(CNC(=O)Nc1c(C(C)C)cccc1C(C)C)c1ccccc1 (racemic) | – | -54% | Change (Rattus norvegicus [8]): inactive
530 nM | CC(C)c1cccc(C(C)C)c1NC(=O)NCC(NC(=O)c1ccccc1)c1ccccc1 (stereo not given) | inactive | – | –
> 5000 nM | CC(C)c1cccc(C(C)C)c1NC(=O)NCC(NC(=O)CCCCCN)c1ccccc1 (stereo not given) | inactive | – | –
2600 nM | COC(=O)CCCCC(=O)NC(CNC(=O)Nc1c(C(C)C)cccc1C(C)C)c1ccccc1 (stereo not given) | inactive | – | –
17 nM | CC(C)c1cccc(C(C)C)c1NC(=O)NCC1(c2ccccc2)CCCC1 | – | -38% | Change (Rattus norvegicus [3]): -12%; Change (Rattus norvegicus [4]): -7%
1200 nM | CC(C)c1cccc(C(C)C)c1NC(=O)NCC(NC(=O)c1c(Cl)cccc1Cl)c1ccccc1 (stereo not given) | inactive | – | –
120 nM | CC(C)c1cccc(C(C)C)c1NC(=O)NCC(NCc1ccccc1O)c1ccccc1 (single isomer, unassigned; (-)) | – | -50% | Change (Rattus norvegicus [3]): 40%; Change (Rattus norvegicus [9]): 3%
33 nM | CC(C)c1cccc(C(C)C)c1NC(=O)NCC(NCc1ccccc1)c1ccccc1 (single isomer, unassigned; (-)) | – | -29% | –
